Data set [1] is described as follows: Serum stability study in normal mouse serum, MALDI-TOF MS. Type of data set: in vitro ADME. Particulars: 37 °C, result in words.
Data set [2] concerns CT-26 colon carcinoma tumors / M2-like TAMs. The experiment in a line: In vivo biodistribution study in CT-26 tumor model. Further details: species or system mouse. To be noted: 20 min after injection, n = 5, result in words. In a few lines:
(§1)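 Female BALB/c mice (6 week-old) received CT-26 cells in the right flank or 4T1 cells in the mammary fat pad, and were used 2 weeks later (tumor diameter ≤1.5 cm). Sulfo-Cy5-labeled test compound (2.24 nmol, PBS/10% DMSO) or PBS was injected retro-orbitally. After 20 min, mice were PBS-perfused. Tumors were enzymatically dissociated, Fc-blocked, stained for CD11b/Ly-6G/F4/80, PFA-fixed and run on flow cytometry. Subsets were compared by one-way ANOVA/Tukey.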

Data set [3] concerns 4T1 breast carcinoma tumors / M2-like TAMs. Description: In vivo biodistribution study in 4T1 tumor model. The arrangement: species or system mouse. Particulars: 20 min after injection, n = 3, result in words. In a few lines: as §1

The values that follow come from paper PMC4924508 (Theranostics, 2016).

Square brackets hold non-standard residues; d marks the D form. Peptide text beside a SMILES is read from it. * marks the point of attachment. Biotin = O=C1N[C@H]2[C@H](CS[C@H]2CCCCC(=O)*)N1

In the case of `CC(=O)N[C@@H](Cc1ccc(O)cc1)C(=O)N[C@@H](CCC(=O)O)C(=O)N[C@@H](CCC(N)=O)C(=O)N[C@@H](CC(=O)O)C(=O)N1CCC[C@H]1C(=O)N[C@@H](Cc1c[nH]c2ccccc12)C(=O)NCC(=O)N[C@H](C(=O)N[C@@H](CCCNC(=N)N)C(=O)N[C@@H](Cc1ccc(O)cc1)C(=O)N[C@@H](Cc1c[nH]c2ccccc12)C(=O)N[C@@H](Cc1ccc(O)cc1)C(=O)NCC(=O)NCC(=O)NCC(=O)N[C@@H](CO)C(=O)N[C@H](CCCCN)C(=O)N[C@H](CCCCN)C(=O)N[C@H](CCCCN)C(=O)N[C@@H](CCCCNC(=O)CCCC[C@@H]1SC[C@@H]2NC(=O)N[C@@H]21)C(N)=O)C(C)C` [AcM2pep(RY)Biotin] (Ac-YEQDPWGVRYWYGGGS[dK][dK][dK]K(Biotin)-NH2), the “protection against endolytic cleavage at the W10/W11 site in serum” value (shortened to “protection against endolytic cleavage”) in data set [1] is “did not improve serum stability at the W10/W11 site”. For `CC(=O)N[C@@H](Cc1ccc(O)cc1)C(=O)N[C@@H](CCC(=O)O)C(=O)N[C@@H](CCC(N)=O)C(=O)N[C@@H](CC(=O)O)C(=O)N1CCC[C@H]1C(=O)N[C@@H](Cc1c[nH]c2ccccc12)C(=O)NCC(=O)N[C@H](C(=O)N[C@@H](CCCCN)C(=O)N[C@@H](Cc1c[nH]c2ccccc12)C(=O)N[C@@H](Cc1c[nH]c2ccccc12)C(=O)N[C@@H](Cc1ccc(O)cc1)C(=O)NCC(=O)NCC(=O)NCC(=O)N[C@@H](CO)C(=O)N[C@@H](CCCCN)C(=O)N[C@@H](CCCCN)C(=O)N[C@@H](CCCCN)C(=O)N[C@@H](CCCCNC(=O)CCCC[C@@H]1SC[C@@H]2NC(=O)N[C@@H]21)C(N)=O)C(C)C` [AcM2pepBiotin] (Ac-YEQDPWGVKWWYGGGSKKKK(Biotin)-NH2), in data set [1], the overall serum stability entry was “did not improve the overall serum stability” and the “resistance to N-terminal (exolytic) degradation in serum” value was “resistant to N-terminal degradation”.

As for `CC(=O)N[C@@H](Cc1ccc(O)cc1)C(=O)N[C@@H](CCC(=O)O)C(=O)N[C@@H](CCC(N)=O)C(=O)N[C@@H](CC(=O)O)C(=O)N1CCC[C@H]1C(=O)N[C@@H](Cc1c[nH]c2ccccc12)C(=O)NCC(=O)N[C@H](C(=O)N[C@@H](CCCNC(=N)N)C(=O)N[C@@H](Cc1c[nH]c2ccccc12)C(=O)N[C@@H](Cc1c[nH]c2ccccc12)C(=O)N[C@@H](Cc1ccc(O)cc1)C(=O)NCC(=O)NCC(=O)NCC(=O)N[C@@H](CO)C(=O)N[C@@H](CCCCN)C(=O)N[C@@H](CCCCN)C(=O)N[C@@H](CCCCN)C(=O)N[C@@H](CCCCNC(=O)CCCC[C@@H]1SC[C@@H]2NC(=O)N[C@@H]21)C(N)=O)C(C)C` [K9R] (Ac-YEQDPWGVRWWYGGGSKKKK(Biotin)-NH2), in data set [1], the “protection against endolytic cleavage” value is “did not confer protection at the W10/W11 site”. Turning to `CC(=O)N[C@@H](Cc1ccc(O)cc1)C(=O)N[C@@H](CCC(=O)O)C(=O)N[C@@H](CCC(N)=O)C(=O)N[C@@H](CC(=O)O)C(=O)N1CCC[C@H]1C(=O)N[C@@H](Cc1c[nH]c2ccccc12)C(=O)NCC(=O)N[C@H](C(=O)N[C@@H](CCCCN)C(=O)N1CCC[C@H]1C(=O)N[C@@H](Cc1c[nH]c2ccccc12)C(=O)N[C@@H](Cc1ccc(O)cc1)C(=O)NCC(=O)NCC(=O)NCC(=O)N[C@@H](CO)C(=O)N[C@H](CCCCN)C(=O)N[C@H](CCCCN)C(=O)N[C@H](CCCCN)C(=O)N[C@@H](CCCCNC(=O)CCCC[C@@H]1SC[C@@H]2NC(=O)N[C@@H]21)C(N)=O)C(C)C` [W10P] (Ac-YEQDPWGVKPWYGGGS[dK][dK][dK]K(Biotin)-NH2), the “protection against endolytic cleavage” value in data set [1] is recorded as “did not confer protection at the W10/W11 site”.

Consider `CC(=O)N[C@@H](Cc1ccc(O)cc1)C(=O)N[C@@H](CCC(=O)O)C(=O)N[C@@H](CCC(N)=O)C(=O)N[C@@H](CC(=O)O)C(=O)N1CCC[C@H]1C(=O)N[C@@H](Cc1c[nH]c2ccccc12)C(=O)NCC(=O)N[C@H](C(=O)N[C@@H](CCCCN)C(=O)N[C@@H](Cc1ccc(O)cc1)C(=O)N[C@@H](Cc1c[nH]c2ccccc12)C(=O)N[C@@H](Cc1ccc(O)cc1)C(=O)NCC(=O)NCC(=O)NCC(=O)N[C@@H](CO)C(=O)N[C@H](CCCCN)C(=O)N[C@H](CCCCN)C(=O)N[C@H](CCCCN)C(=O)N[C@@H](CCCCNC(=O)CCCC[C@@H]1SC[C@@H]2NC(=O)N[C@@H]21)C(N)=O)C(C)C` [W10Y] (Ac-YEQDPWGVKYWYGGGS[dK][dK][dK]K(Biotin)-NH2), for which, in data set [1], the “protection against endolytic cleavage” value is “did not confer protection at the W10/W11 site”. Still for that read-out and setting: for `CC(=O)N[C@@H](Cc1ccc(O)cc1)C(=O)N[C@@H](CCC(=O)O)C(=O)N[C@@H](CCC(N)=O)C(=O)N[C@@H](CC(=O)O)C(=O)N1CCC[C@H]1C(=O)N[C@@H](Cc1c[nH]c2ccccc12)C(=O)NCC(=O)N[C@H](C(=O)N[C@@H](CCCCN)C(=O)N[C@H](Cc1c[nH]c2ccccc12)C(=O)N[C@@H](Cc1c[nH]c2ccccc12)C(=O)N[C@@H](Cc1ccc(O)cc1)C(=O)NCC(=O)NCC(=O)NCC(=O)N[C@@H](CO)C(=O)N[C@@H](CCCCN)C(=O)N[C@@H](CCCCN)C(=O)N[C@@H](CCCCN)C(=O)N[C@@H](CCCCNC(=O)CCCC[C@@H]1SC[C@@H]2NC(=O)N[C@@H]21)C(N)=O)C(C)C` [W10w] (Ac-YEQDPWGVK[dW]WYGGGSKKKK(Biotin)-NH2) the value was “effective protection against endolytic cleavage at the W10/W11 site”.

For the compound `CC(=O)N[C@@H](Cc1ccc(O)cc1)C(=O)N[C@@H](CCC(=O)O)C(=O)N[C@@H](CCC(N)=O)C(=O)N[C@@H](CC(=O)O)C(=O)N1CCC[C@H]1C(=O)N[C@@H](Cc1c[nH]c2ccccc12)C(=O)NCC(=O)N[C@H](C(=O)N[C@@H](CCCNC(=N)N)C(=O)N[C@@H](Cc1ccc(O)cc1)C(=O)N[C@@H](Cc1c[nH]c2ccccc12)C(=O)N[C@H](Cc1ccc(O)cc1)C(=O)NCC(=O)NCC(=O)NCC(=O)N[C@@H](CO)C(=O)N[C@H](CCCCN)C(=O)N[C@H](CCCCN)C(=O)N[C@H](CCCCN)C(=O)N[C@@H](CCCCNC(=O)CCCC[C@@H]1SC[C@@H]2NC(=O)N[C@@H]21)C(N)=O)C(C)C` [Y12y] (Ac-YEQDPWGVRYW[dY]GGGS[dK][dK][dK]K(Biotin)-NH2), the “protection against endolytic cleavage” value in data set [1] is “did not improve serum stability at the W10/W11 site”.

For “CGYEQDPWGVRYWYGCkkk(k(N3)-sulfoCy5) (disulfide) [Cyclic M2pep(RY)-sulfoCy5]”, in data set [2], the “intratumoral selectivity to M2-like TAMs over M1-like TAMs and CD11b- cells” value is “selectivity to M2-like TAMs over M1-like TAMs and non-TAM CD11b^- cells was observed”; the “intratumoral uptake in M2-like TAMs (flow cytometry)” value is “significantly higher uptake in M2-like TAMs compared to M2pep-sulfoCy5”. Moreover, the “intratumoral accumulation in M2-like TAMs (flow cytometry)” value in data set [3] is listed as “accumulated preferentially in M2-like TAMs”. In the case of “YEQDPWGVKWWYGGGSKKK(k(N3)-sulfoCy5) [M2pep-sulfoCy5]”, the “intratumoral selectivity to M2-like TAMs over M1-like TAMs and CD11b- cells” value in data set [2] was “selectivity to M2-like TAMs over M1-like TAMs and non-TAM CD11b^- cells was observed”.
